Screening data deposited in PubChem by several laboratories.
Only some compounds are listed: those with a hit (about 4.9% of all), similar ones and a draw of the others.
STAT3 inh: inhibitors of IL-6 induced STAT3 signaling. 190,000 compounds, 0.89% hits. U3A cells, IL-6 STAT3-luciferase reporter, luminescence; host cell line lacks STAT1. inhibition, % at 5.5 µM;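 active = inhibition above the mean inhibition across all screened compounds plus 3 SD, cut at about 44% in these data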
STAT1 inh: inhibitors of IFN-gamma induced STAT1 signaling | NIH 3T3 STAT1-luciferase reporter, luminescence | inhibition, % at 5.5 µM | 200,000 compounds, 0.35% hits | AID 920;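 active = inhibition above a set limit, the mean inhibition across all tested compounds plus 3 SD, cut at about 34% in these data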
NF-kB neuron act: compounds increasing NF-kB expression in human neuronal cells. NF-kB reporter expression; active compounds read high. fold change at 12.5 µM. 190,000 compounds, 1.6% hits. AID 1239; in the data active = fold change above about 3.3
STAT3 activator: STAT3 signaling activation; activation (% of control), % at 5.6 µM; U3A cells, IL-6 STAT3-luciferase reporter, luminescence; 100% = signal with IL-6 EC80 alone; 190,000 compounds, 0.91% hits;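 active = activation above the screen-wide mean of compound activation plus 3 SD, cut at about 130% in these data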
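Material: STAT1-lacking human U3A cells, STAT3 luciferase reporter | Benchmarks: IL-6-only wells as 100% reference | Probe or stimulus: IL-6 (33 ng/mL) | Timing: Compound 1 h, then IL-6 6 h at 37 °C | Detection: Luminescence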
STAT1 act: activators of IFN-gamma induced STAT1 signaling; 200,000 compounds, 2.6% hits; NIH 3T3 STAT1-luciferase reporter, luminescence; 100% = IFN-gamma alone, no compound; activation (% of control), % at 5.5 µM; AID 932;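 active = activation above the screen-wide mean activation plus 3 SD, cut at about 130% in these data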
APP 5'UTR act: APP 5'UTR luciferase reporter activation. AID 1276. 190,000 compounds, 1% hits. SH-SY5Y APP 5'UTR luciferase reporter, luminescence; zero percent = DMSO vehicle wells. activation, % at 2 µM;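 active = activation above a set limit, based on mean plus 3 SD of controls, cut at about 140% in these data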
Of the large screens only hits and unclear results are named; the others gave an inactive call.

COc1ccc(S(=O)(=O)NCCOc2cccc3cccnc23)cc1OC	STAT1 act 129.0
O=C(NN1C(=O)C2C3CCC(O3)C2C1=O)c1ccc(Br)o1 (configuration not stated)	none
CCOC(=O)c1c(NC(=O)COC)sc(C(C)=O)c1C	none
CCOC(=O)N1CCN(C(=O)C2CCN(S(=O)(=O)c3cc(OC)ccc3OC)CC2)CC1	none
Cc1ccc(/C=C/C(=O)c2nc3ccccc3[nH]2)cc1	none
Cc1ccc(C(=O)Nc2nc3ccc(S(C)(=O)=O)cc3s2)s1	STAT1 act 145.6
COc1ccc(C(=O)Nn2c(SCc3cccc([N+](=O)[O-])c3)nc3ccccc3c2=O)cc1	STAT1 act 143.6
Cc1cccc(NC(=S)N/N=C/c2c[nH]c3ccccc23)c1	STAT1 act 132
O=C1CN(C(=S)NC(=O)c2ccc(-c3ccccc3)cc2)CCN1	STAT1 act 132.9
O=C(Nc1nc2c(s1)CCc1ccccc1-2)c1cccs1	none
Cc1ccsc1/C=N/NC(=O)c1ccccn1	STAT1 act 148.0
O=C(Nc1cccc2ccccc12)c1ccc([N+](=O)[O-])s1	NF-kB neuron act 3.8
O=c1oc2ccccc2cc1-c1nc2ccccc2o1	NF-kB neuron act 4.39, APP 5'UTR act 151.8
Fc1ccc(N=C2NN=C(c3cc(F)ccc3F)CS2)cc1	none
O=C(CSc1nnnn1-c1ccccc1)Nc1nc(-c2ccccc2)ns1	none
CCOc1ccc(OCC(=O)Nc2nccs2)cc1	STAT3 inh 95, STAT1 inh 61, APP 5'UTR act 157
Cc1cccc(-c2noc(-c3cc4ccccc4oc3=O)n2)c1	NF-kB neuron act 3.62
Cc1ccc2nc(-c3ccc(NC(=O)COC(=O)c4cncc(Br)c4)cc3)sc2c1	NF-kB neuron act 6.5, STAT1 act 144, APP 5'UTR act 152
Cc1c(NC(=S)NC(=O)c2sc3ccccc3c2Cl)cccc1C(=O)O	APP 5'UTR act 186.2
C/C(=N\Nc1ccc(F)cc1F)c1cccs1	STAT1 act 129
O=C1OCCN1CC(=O)N1CCc2c([nH]c3ccccc23)C1c1ccccn1 (configuration not stated)	none
CC(Sc1nnc(-c2ccccc2Br)n1-c1cccc(C(F)(F)F)c1)C(N)=O (configuration not stated)	none
CCOc1ccc(C(=O)NCC(=O)OCc2ccc(F)cc2Cl)cc1	none
CCN(C(=O)CN1CCOCC1)C1(C)C(=O)c2ccccc2C1=O	none
COc1ccc(-c2noc(-c3ccccc3Cl)n2)cc1OC	NF-kB neuron act 4.9, STAT1 act 143
COc1ccc(OC)c(/C=C2\SC(=S)N(Cc3cccnc3)C2=O)c1	NF-kB neuron act 3.9
COc1ccc(S(=O)(=O)N(CCCN2CCCC2=O)Cc2cc3cc(C)c(C)cc3[nH]c2=O)cc1	none
O=C(c1ccccc1)c1ccc(N2CCOCC2)c(F)c1	STAT1 act 132.7
CC(=O)c1sc(NC(=O)c2ccccc2)nc1-c1ccccc1	NF-kB neuron act 4.9, STAT1 act 150
COC(=O)C1=C(C)N(Cc2ccco2)C(=O)N[C@H]1c1cccc(C(F)(F)F)c1	none
CCC(C)NC(=O)c1ccccc1-c1nc2ccccc2[nH]1 (configuration not stated)	none
Cn1c(C(=O)NC2CCCCC2)cc2sccc21	STAT1 act 137
COc1ccc(OCCOC(=O)c2[nH]c(C)c(C(C)=O)c2C)cc1	NF-kB neuron act 5.8
O=S(=O)(c1cccs1)N1CCN(Cc2nc3ccccc3s2)CC1	none
O=C(COC(=O)c1ccc2c(c1)OCO2)Nc1nc(-c2ccccc2)cs1	none (no result: NF-kB neuron act)
COc1cccc(-c2csc(NC(C)=O)n2)c1	STAT1 act 137.3
CCOC(=S)SCC(=O)Nc1nc(-c2ccc(Br)cc2)cs1	NF-kB neuron act 4.6
Cn1c(SCc2ccccc2F)nnc1-c1ccccn1	STAT1 act 142.5
CN(C)S(=O)(=O)c1cc(NC(=O)[C@H](Cc2ccccc2)N2C(=O)c3ccccc3C2=O)ccc1Cl	none
CCOC(=O)c1sc(NC(=O)Cc2ccc(C)cc2)nc1C	none
CCOC(=O)C/C(C)=N/NC(=O)Nc1ccccc1	STAT1 act 131
CC(=O)c1sc(N/N=C\c2ccccc2O)nc1C	NF-kB neuron act 5.88
Cc1c(N/C=C/C(=O)c2cccs2)c(=O)n(-c2ccccc2)n1C	none
Cc1ccc(NC(=O)c2ccccc2)cc1	NF-kB neuron act 3.45, STAT1 act 135.4
O=C(Nc1ccc(-c2cn3ccsc3n2)cc1)C1CC1	none
O=C(Nc1cccc(F)c1)c1ccco1	none
Cc1cc(C(=O)CSc2nc3ccccc3o2)c(C)n1C1CC1	STAT1 act 136.2
Cc1ccc(CNC(=O)c2ccc3c(c2)NC(=O)C(N2CCOCC2)S3)cc1 (configuration not stated)	STAT3 activator 133.5
C/C(CC(=O)NC1CCCCC1)=N\NC(=O)c1ccccn1	STAT1 act 130, APP 5'UTR act 156
C/C(O)=C(/C#N)c1nc2ccccc2[nH]1	none (no result: APP 5'UTR act)
COc1ccc(CC(=O)Nc2ccc(-c3cn4ccccc4n3)cc2)cc1OC	none
Brc1c(CSc2nc3ccccc3o2)nc2ncccn12	STAT1 act 133.7
Cn1cc([N+](=O)[O-])c(C(=O)Nc2ccc3nc(-c4ccccc4)[nH]c3c2)n1	none
COc1ccc(N2CCN(c3cnc4ccccc4n3)CC2)cc1	STAT1 act 133
CCCc1nnc(NC(=O)Cn2c(=O)oc3cc(Br)ccc32)s1	none
Cc1ccc(O)c(NC(=O)c2ccco2)c1	none
Cc1ccc(OCC(=O)NC2CCCC2)c(C)c1	none
Cc1csc2ncc(C(=O)Nc3ccon3)c(=O)n12	none
CC(C)c1ccc(NC(=O)c2cccnc2)cc1	STAT1 act 143.0
C=CCNc1nc(NCc2ccccc2)c(C#N)c2c1CN(C)CC2	STAT3 activator 132.9
Cc1cc(C)cc(C(=O)NCC(=O)OCC(=O)Nc2cccnc2Cl)c1	none
CCC/C(=N\NC(=O)c1csc(C)c1C)c1cccs1	none
O=C(NCCC1=CCCCC1)C(=O)NCC1OCCCN1S(=O)(=O)c1ccc(F)cc1 (configuration not stated)	none
CC1(C)Cc2nc3nc(SCC(=O)NCCc4ccccc4)n(-c4ccccc4)c(=O)c3cc2CO1	none
O=C(Nc1cnc2sccn2c1=O)c1ccccc1Cl	STAT1 act 139.7
